Laboratory results: article PMC11060919 (International journal of antimicrobial agents, 2024)

Experiments:
[1] = test system: male Sprague-Dawley rats; test: Urinary clusterin, kidney injury biomarker, 24-hour urine; type: in vivo, Sprague-Dawley rat; details: dose-matched bolus versus humanized infusion as referent
Procedure, shortened: (§1)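 Male Sprague-Dawley rats were housed in metabolic cages, with 24-h urine collected from baseline (day 0) through day 2. On day 1 the glycopeptide was given IV either as 30.8 mg in 6.0 mL saline by variable-rate infusion over 24 hours (n=11), or as 15.4 mg boluses over 2 minutes every 12 hours ×2 plus volume-matching saline infusion (n=8). Analysis: mixed-effects model, day 0 referent, Bonferroni-corrected group-by-day tests.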

[2] = test system: male Sprague-Dawley rats; test: Iohexol-measured GFR; type: in vivo, Sprague-Dawley rat; details: Baseline (day 0, before vancomycin); dose-matched bolus group versus humanized infusion group as referent; marginal difference, mixed effects model
[3] = test system: male Sprague-Dawley rats; test: Urinary osteopontin; type: in vivo, Sprague-Dawley rat; details: dose-matched bolus versus humanized infusion as referent
Procedure, shortened: as §1

[4] = test system: male Sprague-Dawley rats; test: Urinary KIM-1, kidney injury biomarker, 24-hour urine; type: in vivo, Sprague-Dawley rat; details: dose-matched bolus versus humanized infusion as referent
Procedure, shortened: as §1

[5] = test system: rat; details: translational rat model; increased nephrotoxic effect; cited from earlier work

SMILES	Urinary clusterin difference, mean (95% CI) ([1]; Day 1) [ng]	Urinary clusterin difference, mean (95% CI) ([1]; Day 2) [ng]	GFR difference, mean (95% CI) [2] [mL/min/100 g body weight]	Urinary OPN difference, mean (95% CI) ([3]; Day 1) [ng]	Urinary OPN difference, mean (95% CI) ([3]; Day 2) [ng]	KIM-1 difference, mean (95% CI) ([4]; Day 1) [ng]	KIM-1 difference, mean (95% CI) ([4]; Day 2) [ng]	increase of urinary KIM-1 when added to vancomycin, compared to vancomycin [5] [ng/24 hours]
CN[C@H](CC(C)C)C(=O)N[C@H]1C(=O)N[C@@H](CC(N)=O)C(=O)N[C@H]2C(=O)N[C@H]3C(=O)N[C@H](C(=O)N[C@H](C(=O)O)c4cc(O)cc(O)c4-c4cc3ccc4O)[C@H](O)c3ccc(c(Cl)c3)Oc3cc2cc(c3O[C@@H]2O[C@H](CO)[C@@H](O)[C@H](O)[C@H]2O[C@H]2C[C@](C)(N)[C@H](O)[C@H](C)O2)Oc2ccc(cc2Cl)[C@H]1O [vancomycin]	1932	-3103	0.05	-1.76	0.52	9.80	-2.27	
Cc1onc(-c2c(F)cccc2Cl)c1C(=O)N[C@@H]1C(=O)N2[C@@H]1SC(C)(C)[C@@H]2C(=O)O [flucloxacillin]								58 to 140
